From ChEMBL document CHEMBL4673330, “Preparations and antioxidant activities of sesamol and it's derivatives” (Bioorg Med Chem Lett, 2021)

Key:
Type in all cases: functional
[1] = Antioxidant activity assessed as reduction in lipid peroxidation by measuring antiperoxide-index at 1.2 g/L by thiobarbituric acid method relative to control; design: scale not given: the % may be the effect or the level left
How it was run: (§1)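 Anti-lipid-peroxidation (antiperoxide index, %) was tested at 0.2–1.2 g/L, with sesamol as positive control. Values are means ± SD from at least eight independent experiments, each in triplicate (n = 3), with t-tests (p < 0.05).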

[2] = Antioxidant activity assessed as reduction in lipid peroxidation by measuring antiperoxide-index at 1 g/L by thiobarbituric acid method relative to control; design: scale not given: the % may be the effect or the level left; how it was run: as §1
[3] = Antioxidant activity assessed as reduction in lipid peroxidation by measuring antiperoxide-index at 0.8 g/L by thiobarbituric acid method relative to control; design: scale not given: the % may be the effect or the level left; how it was run: as §1
[4] = Antioxidant activity assessed as reduction in lipid peroxidation by measuring antiperoxide-index at 0.6 g/L by thiobarbituric acid method relative to control; design: scale not given: the % may be the effect or the level left; how it was run: as §1
[5] = Antioxidant activity assessed as reduction in lipid peroxidation by measuring antiperoxide-index at 0.4 g/L by thiobarbituric acid method relative to control; design: scale not given: the % may be the effect or the level left; how it was run: as §1
[6] = Antioxidant activity assessed as reduction in lipid peroxidation by measuring antiperoxide-index at 0.2 g/L by thiobarbituric acid method relative to control; design: scale not given: the % may be the effect or the level left; how it was run: as §1
[7] = Antioxidant activity assessed as reduction of potassium ferricyanide trivalent iron into potassium ferrocyanide bivalent iron and ferrous iron by measuring eliminate efficiency at 1.2 g/L relative to control; design: scale not given: the % may be the effect or the level left
How it was run: (§2)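 Reducing capacity was read as absorbance at 700 nm, where higher absorbance means greater reducing ability. Tested at 0.2–1.2 g/L against sesamol as positive control. Values are means from at least eight independent experiments, each in triplicate (n = 3), with t-tests (p < 0.05).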

[8] = Antioxidant activity assessed as reduction of potassium ferricyanide trivalent iron into potassium ferrocyanide bivalent iron and ferrous iron by measuring eliminate efficiency at 1 g/L relative to control; design: scale not given: the % may be the effect or the level left; how it was run: as §2
[9] = Antioxidant activity assessed as reduction of potassium ferricyanide trivalent iron into potassium ferrocyanide bivalent iron and ferrous iron by measuring eliminate efficiency at 0.8 g/L relative to control; design: scale not given: the % may be the effect or the level left; how it was run: as §2
[10] = Antioxidant activity assessed as reduction of potassium ferricyanide trivalent iron into potassium ferrocyanide bivalent iron and ferrous iron by measuring eliminate efficiency at 0.6 g/L relative to control; design: scale not given: the % may be the effect or the level left; how it was run: as §2
[11] = Antioxidant activity assessed as reduction of potassium ferricyanide trivalent iron into potassium ferrocyanide bivalent iron and ferrous iron by measuring eliminate efficiency at 0.4 g/L relative to control; design: scale not given: the % may be the effect or the level left; how it was run: as §2
[12] = Antioxidant activity assessed as reduction of potassium ferricyanide trivalent iron into potassium ferrocyanide bivalent iron and ferrous iron by measuring eliminate efficiency at 0.2 g/L relative to control; design: scale not given: the % may be the effect or the level left; how it was run: as §2
[13] = Antioxidant activity assessed as superoxide anion radical scavenging rate at 1 g/L relative to control
How it was run: (§3)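 Pyrocatechol autoxidation in weak alkaline medium produces a coloured intermediate and superoxide anion; the intermediate absorbs maximally at 320 nm. Scavenging rate was measured at 0.2–1.2 g/L, with sesamol as positive control. Values are means ± SD from at least eight independent experiments, each in triplicate (n = 3), with t-tests (p < 0.05).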

[14] = Antioxidant activity assessed as superoxide anion radical scavenging rate at 1.2 g/L relative to control; how it was run: as §3
[15] = Antioxidant activity assessed as superoxide anion radical scavenging rate at 0.8 g/L relative to control; how it was run: as §3
[16] = Antioxidant activity assessed as superoxide anion radical scavenging rate at 0.4 g/L relative to control; how it was run: as §3
[17] = Antioxidant activity assessed as superoxide anion radical scavenging rate at 0.6 g/L relative to control; how it was run: as §3
[18] = Antioxidant activity assessed as superoxide anion radical scavenging rate at 0.2 g/L relative to control; how it was run: as §3
[19] = Antioxidant activity assessed as hydroxyl radical scavenging rate at 1 g/L relative to control
How it was run: (§4)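 Hydroxyl radical scavenging was read as absorbance of the reaction solution at 510 nm by a fixed reaction time method. Derivatives were tested at 0.2–1.2 g/L, with sesamol as positive control. Values are means ± SD from at least eight independent experiments, each in triplicate (n = 3), with t-tests (p < 0.05).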

[20] = Antioxidant activity assessed as hydroxyl radical scavenging rate at 1.2 g/L relative to control; how it was run: as §4
[21] = Antioxidant activity assessed as hydroxyl radical scavenging rate at 0.8 g/L relative to control; how it was run: as §4
[22] = Antioxidant activity assessed as hydroxyl radical scavenging rate at 0.4 g/L relative to control; how it was run: as §4
[23] = Antioxidant activity assessed as hydroxyl radical scavenging rate at 0.6 g/L relative to control; how it was run: as §4
[24] = Antioxidant activity assessed as hydroxyl radical scavenging rate at 0.2 g/L relative to control; how it was run: as §4

Structure (SMILES)	Activity [1]	Activity [2]	Activity [3]	Activity [4]	Activity [5]	Activity [6]	Activity [7]	Activity [8]	Activity [9]	Activity [10]	Activity [11]	Activity [12]	Activity [13]	Activity [14]	Activity [15]	Activity [16]	Activity [17]	Activity [18]	Activity [19]	Activity [20]	also measured
Oc1ccc2c(c1)OCO2	74.9%	72.8%	66.1%	55.1%	30.6%	12.8%	82.6%	81.9%	75.4%	56.4%	29.7%	12.4%	69.6%	70.3%	63.3%	27.8%	52.7%	12.1%	70.8%	71.5%	Activity [21]: 67.4%; Activity [22]: 30.2%; Activity [23]: 56.2%; Activity [24]: 13%
O=c1oc2ccc3c(c2c2c(Cl)cccc12)OCO3	93.8%	91.1%	82.8%	69%	38.4%	16%	93.6%	92.7%	84.3%	72.6%	38.2%	15.9%	87.4%	88.3%	79.4%	34.8%	66.2%	15.2%	87.4%	88.2%	Activity [21]: 83.2%; Activity [22]: 38.7%; Activity [23]: 69.3%; Activity [24]: 16.1%
O=c1oc2ccc3c(c2c2ccccc12)OCO3	92.7%	90%	81.8%	68.2%	37.9%	15.8%	90.7%	89.8%	81.6%	70.4%	37%	15.4%	90.2%	91.1%	82%	35.9%	68.3%	15.6%	87.4%	88.2%	Activity [21]: 83.2%; Activity [22]: 38.9%; Activity [23]: 69.3%; Activity [24]: 16.1%
O=C(Oc1ccc2c(c1)OCO2)c1c(Cl)cccc1Cl	82.6%	80.2%	72.9%	60.8%	33.8%	14.1%	84.3%	83.4%	75.8%	65.4%	34.4%	14.3%	75%	75.8%	68.2%	29.9%	56.9%	13%	76.4%	77.1%	Activity [21]: 72.7%; Activity [22]: 32.7%; Activity [23]: 60.6%; Activity [24]: 14%
O=c1oc2ccc3c(c2c2cc(Cl)ccc12)OCO3	99.4%	96.5%	87.8%	73.1%	40.6%	16.9%	99.8%	98.8%	89.9%	77.5%	40.8%	17%	95.7%	96.7%	87%	38.1%	72.5%	16.6%	97.4%	98.3%	Activity [21]: 92.7%; Activity [22]: 42.9%; Activity [23]: 77.3%; Activity [24]: 17.9%
O=C(Oc1ccc2c(c1)OCO2)c1cc(Cl)ccc1Cl	76.2%	74%	67.3%	56.1%	31.1%	13%	76.1%	75.3%	68.5%	59%	31.1%	12.9%	69.8%	70.5%	63.5%	27.9%	52.9%	12.1%	74.2%	74.9%	Activity [21]: 70.7%; Activity [22]: 32.6%; Activity [23]: 58.9%; Activity [24]: 13.6%
O=C(Oc1ccc2c(c1)OCO2)c1ccc(Cl)cc1Cl	74.5%	72.3%	65.7%	54.8%	30.4%	12.7%	75.7%	74.9%	68.1%	58.7%	30.9%	12.9%	65.6%	66.3%	59.7%	26.2%	49.7%	11.4%	69.9%	70.6%	Activity [21]: 66.6%; Activity [22]: 30.7%; Activity [23]: 55.5%; Activity [24]: 12.8%
O=C(Oc1ccc2c(c1)OCO2)c1ccccc1Cl	83.5%	81.1%	73.7%	61.4%	34.1%	14.2%	85.6%	84.7%	77%	66.4%	34.9%	14.6%	76.5%	77.2%	69.5%	30.5%	57.9%	13.3%	77.5%	78.2%	Activity [21]: 73.8%; Activity [22]: 34.4%; Activity [23]: 61.5%; Activity [24]: 14.2%
O=C(Oc1ccc2c(c1)OCO2)c1cccc(Cl)c1Cl	66.4%	64.4%	58.6%	48.8%	27.1%	11.3%	66.2%	65.5%	59.6%	51.3%	27%	11.3%	59.9%	60.5%	54.5%	23.9%	45.4%	10.4%	60.4%	61%	Activity [21]: 57.5%; Activity [22]: 26.4%; Activity [23]: 47.9%; Activity [24]: 11.1%
O=c1oc2ccc3c(c2c2cccc(Cl)c12)OCO3	95.7%	92.9%	84.5%	70.4%	39.1%	16.3%	96.1%	95.2%	86.5%	74.6%	39.3%	16.4%	94.1%	95%	85.5%	37.5%	71.3%	16.3%	94.4%	95.3%	Activity [21]: 89.9%; Activity [22]: 40.6%; Activity [23]: 74.9%; Activity [24]: 17.3%
O=c1oc2ccc3c(c2c2ccc(Cl)cc12)OCO3	97.2%	94.4%	85.8%	71.5%	39.7%	16.6%	94.3%	93.4%	84.9%	73.2%	38.5%	16.1%	92.6%	93.5%	84.2%	36.9%	70.1%	16.1%	92.6%	93.6%	Activity [21]: 88.2%; Activity [22]: 40.8%; Activity [23]: 73.5%; Activity [24]: 17%
